Screening data: PubChem, several laboratories
Glyco luc inh: N-linked glycosylation inhibition | D54 ERlucT glycosylation luciferase reporter, 24 h; percent of 100 nM tunicamycin response | reporter increase, % at 12.5 µM | 360,000 compounds, 0.23% hits;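 active = mean luciferase reporter signal, scaled so untreated is 0 and the glycosylation-blocking control 100, at or above a set limit in every replicate; inconclusive = mean reaches the limit but not every replicate does; inactive = mean below the limit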;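 also: luciferase carries N-glycosylation sites so blocking glycosylation raises the light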
T cell HTS: T cell immune modulation candidate | response (vesicle binding), % at 7 µM | 330,000 compounds, 0.068% hits | AID 2052 | 2C CD8+ T cell-vesicle binding, flow cytometry; hits give low values;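 active = response, share of CD8 T cells binding vesicles, and their 90th percentile fluorescence all below set limits, cut at about 80% in these data, passing the limit was not always enough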;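 also: values below 100% mean blocked vesicle binding to the CD8+ T cells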
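Read-out – percent CD8+ FL2 mean versus row control · System – murine 2C transgenic CD8+ T lymphocytes · Times – 1.5 h cell–vesicle binding at 37 °C, then 20 min icy labelling · Control set – naked vesicles low, QL9 vesicles with vehicle high · Detection – cytometric PE anti-B7-1 and Alexa647 anti-CD8 signals after 1% paraformaldehyde fixation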
ALR H2O2 inh: human ALR oxidase inhibition via reduced H2O2 | P55789 | purified ALR, DTT oxidation, H2O2 HRP-luminol luminescence | inhibition, % (concentration not given with the values) | 290,000 compounds, 3.8% hits | AID 485317;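 active = mean replicate inhibition above about 79%, with every replicate also reaching it, limit read from the data; inconclusive = only one of the two criteria met; inactive = mean below limit and not every replicate reaching it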
Target sequence (P55789 whole entry, looked up): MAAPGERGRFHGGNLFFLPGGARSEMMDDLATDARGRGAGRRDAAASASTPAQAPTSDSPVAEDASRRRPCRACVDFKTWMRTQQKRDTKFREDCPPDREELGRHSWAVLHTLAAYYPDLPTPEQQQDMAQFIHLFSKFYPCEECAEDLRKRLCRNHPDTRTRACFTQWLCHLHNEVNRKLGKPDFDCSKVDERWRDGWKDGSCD
Hits are given with their value; i = inactive; ? = inconclusive; nt = no result given. This is one part of a sample in which hits are shown more often than they occur.

SMILES | Glyco luc inh | T cell HTS | ALR H2O2 inh
COc1cc(CNC23CC4CC(CC(C4)C2)C3)ccc1OCc1ccccc1 | i | i | i
CCS(=O)(=O)NC(C)C(c1cccs1)N1CCN(c2ccc(OC)cc2)CC1 (configuration not stated) | i | i | 99.1
CCN(CC)CCNC(=S)Nc1ccc2nc(N3CCCC3)cc(C)c2c1 | i | i | 99.4
N#CCCN(C(=O)CN1CCN(S(=O)(=O)c2ccc3c(c2)OCCO3)CC1)c1ccc(F)cc1 | i | i | i
Cc1cc2c(cc(C(=O)O)n2C)s1 | i | i | 79
COc1cc(/C=N/N=C2/SCC(=O)N2c2ccc(O)cc2)ccc1O | i | i | i
CCCCCCC[C@@H](C/C=C/CCC(=O)N(C)C/C(=C/Cl)C/C(=C\C(=O)N1CC(OC)=CC1=O)OC)OC | 77 | i | i
CN(C)C(CNC(=O)c1cccc(C(F)(F)F)c1)c1ccco1 (configuration not stated) | i | i | nt
Oc1ccc(Cc2ccccc2Cl)c(O)c1 | i | nt | nt
Cc1ccc(OC(=S)Nc2ccc(O)cc2)cc1 | i | i | 98.9
O=C(C1CCN(S(=O)(=O)c2ccc(Cl)cc2)CC1)N1CCC1 | i | i | i
O=C(NC(=S)Nc1ccccc1O)c1cccnc1 | i | i | i
CN(C)c1ccc(NC(=O)CCN2C(=O)c3cccc([N+](=O)[O-])c3C2=O)cc1 | i | i | 100
COc1ccc(OC)c(NC(=S)N2CCN(C(=O)C3CCCO3)CC2)c1 (configuration not stated) | i | i | i
NC(=O)c1coc(-c2ccccc2)n1 | i | i | i
COc1ccc(-c2csc(C(NC(C)=O)c3cccc(F)c3)n2)cc1 (configuration not stated) | i | nt | nt
Cc1cccc(OCC(=O)Nc2ccc(S(=O)(=O)Nc3ccccn3)cc2)c1 | i | i | i
O=C(Nc1ccc(N2CCOCC2)cc1N1CCOCC1)c1ccc(Br)cc1 | i | i | i
COc1ccccc1C(=O)NC(=O)COC(=O)/C(=C/c1ccccc1)NC(C)=O | i | i | i
Cc1cc(C)nc(NC2=N[C@@H]3CCCC[C@H]3N2C(=O)Nc2cc(Cl)cc(Cl)c2)n1 | i | nt | nt
O=[N+]([O-])c1cccc(C(=S)N2CCN(c3ccc(F)cc3)CC2)c1 | i | i | i
CCCCCN1CC(=O)N2Cc3[nH]c4ccccc4c3C[C@H]2C1=O | i | i | i
c1ccc(CN2CCOCC2)nc1 | i | nt | nt
CN1C(=O)/C(=C/c2ccc(C(=O)Nc3ccc(O)cc3C(=O)O)cc2)SC1=S | i | i | 97
COc1cccc(N2C(=O)C3CCCN3C2=S)c1 (configuration not stated) | i | i | nt
SMILES | Glyco luc inh | T cell HTS | ALR H2O2 inh
COc1cccc(CN2CC(C(=O)NCCc3cn4cccnc4n3)CCC2=O)c1 (configuration not stated) | i | nt | nt
O=C(Cn1nnc(-c2ccccc2)n1)OCc1ccccc1 | i | i | i
C=CCn1c(SCC(=O)NCC2CCCO2)nc2scc(-c3ccco3)c2c1=O (configuration not stated) | i | nt | i
O=C(/C=C/c1ccccc1O)c1ccco1 | i | i | nt
COc1ccc(NC(=O)C2CCCN2C(=O)NC2CCCCC2)cc1 (configuration not stated) | i | i | i
COc1cc(-c2coc3c(C(=O)NCc4ccc(N(C)C)cc4)cccc23)ccc1O | i | nt | nt
CCOc1ccc(C(=O)CCC(=O)O)cc1 | i | i | i
N#CCC(=O)Nc1ccc(C(=O)OCC(=O)NCc2ccc3c(c2)OCO3)cc1 | i | i | 99
COC(=O)c1ccc2c(=O)n(CCN3CCOCC3)c(SCC(=O)Nc3ccc(C)cc3)nc2c1 | i | i | 99.0
COc1ccccc1N1CCN(C(=O)c2ccc3c(c2)NC(=O)C(CSCc2ccccc2C)N3)CC1 (configuration not stated) | nt | i | nt
C=CCn1c(SCC(=O)NC2CCCc3ccccc32)nnc1-c1ccncc1 (configuration not stated) | i | i | i
COc1cccc(C(=O)NC(=S)Nc2ccc(Cl)cc2C(=O)O)c1 | i | i | 97
O=C(CSc1nc2scc(-c3ccco3)c2c(=O)n1-c1ccccc1)NCC1CCCO1 (configuration not stated) | i | i | 96
CCOC(=O)[C@@H]1[C@H]2COc3ccc(Br)cc3[C@@H]2N2C(=O)N(c3cccc(F)c3)C(=O)[C@]12C | i | i | i
COc1cc(/C=N/N=C2\CC3CCC2(C)C3(C)C)ccc1O (configuration not stated) | i | i | 99
CC(C)(C)C(=O)Nc1cccc(-c2ncon2)c1 | i | i | i
COc1ccc(OC)c(NC(=O)CSc2nnc(CNc3ccc(F)cc3)o2)c1 | i | i | 91
Cc1cc2ncn(C(=O)c3ccc(F)cc3)c2cc1C | i | i | 97.7
COc1ccc(-c2n[nH]c(=S)n2C2CCCCC2)cc1 | i | i | 89
O=C(CSc1nc2ccccc2o1)N/N=C/c1ccccc1 | i | i | i
O=C(CSc1nc2ccccc2[nH]1)NCc1ccc2c(c1)OCO2 | i | i | nt
CCOC(=S)SCC(=O)Nc1nc(-c2ccc(Br)cc2)cs1 | i | i | 99
O=C(NC1CCCC1)C(c1cccnc1)N(C(=O)c1csnn1)c1ccc(F)cc1 (configuration not stated) | i | i | i
CN(Cc1c(C(=O)N/N=C/c2ccc(O)cc2)nnn1-c1nonc1N)c1ccccc1 | i | i | 99.6
COc1ccc(Br)c(C=O)c1OS(=O)(=O)c1ccc(C)cc1 | i | nt | nt
SMILES | Glyco luc inh | T cell HTS | ALR H2O2 inh
O=C(NCCN1CCN(c2ccccc2)CC1)Nc1ccc(Cl)cc1 | i | i | i
CC(/C=N/n1c(-c2ccc(C)cc2)n[nH]c1=S)=C\c1ccco1 | i | i | 97.1
O=C(N/N=C/c1cccnc1)c1cc(-c2ccccc2OCc2ccccc2)n[nH]1 | 40.9 | i | i
O=C(/C=C/c1ccc(O)c(O)c1)c1ccc(S(=O)(=O)N2CCCCCC2)cc1 | i | i | i
COc1cc(/C=N/N=C(\N)c2nonc2N)ccc1O | i | i | 99
CCCc1nnc(NC(=S)Nc2ccccc2)s1 | i | i | i
CN1CCN(Cc2cccc(Oc3ccccc3)c2)CC1 | i | i | i
Cc1ccc(C(=O)NC(=S)NNC(=O)COc2ccc([N+](=O)[O-])cc2)cc1 | i | i | 99
CC(=O)Nc1ccc(NC(=O)C(C)OC(=O)C2(c3ccccc3F)CCCC2)cc1 (configuration not stated) | i | i | nt
O=C(CSc1ccc(-c2ccccc2)nn1)Nc1ccc2c(c1)OCCO2 | i | i | i
O=[N+]([O-])c1cccc(P(=O)(O)c2cccc([N+](=O)[O-])c2)c1 | i | i | i
N#Cc1c(NC(=O)CSc2ncccn2)oc(-c2ccccc2)c1-c1ccccc1 | i | i | i
CN1C[C@@H]2[C@@H]3C(=O)N(Cc4ccccc4)C(=O)[C@@H]3[C@](C)(C1=O)N2C(=O)c1ccc(C(C)(C)C)cc1 | i | nt | nt
CC(C)c1nc(CNC(=O)C2CCC(=O)N(Cc3ccc(Cl)cc3)C2)no1 (configuration not stated) | i | i | i
O=C(COc1ccc(C(=O)c2ccccc2)cc1)Nc1cccnc1 | i | i | i
Cc1cc(/C=C(/C#N)C(=O)O)c(C)n1-c1cccc2ccccc12 | i | i | 96
S=c1[nH]nc(-c2cccc(Cl)c2)n1/N=C/c1ccco1 | nt | i | 97.1
CCCCC/C(=N\NC(=O)CCC(=O)NCc1ccccc1)c1ccccc1 | i | i | i
Cc1ccc(-c2nc(CSCC(=O)NCc3cccnc3)c(C)o2)cc1 | i | i | 99
O=C(Oc1ccc(/C=N/n2cnnc2)cc1)c1cccc([N+](=O)[O-])c1 | i | i | i
COc1cccc(CNC(=O)c2cccc(NC(=O)CC3SC(N4CCCCC4)=NC3=O)c2)c1 (configuration not stated) | i | i | i
